Experimental findings from ChEMBL document CHEMBL4406830, “Galloyl esters of trans-stilbenes are inhibitors of FASN with anticancer activity on non-small cell lung cancer cells” (Eur J Med Chem, 2019) are described below.

The source made the active and inactive calls. The rule behind the calls is not given here.

The experiment deals with Fatty acid synthase (Homo sapiens) (UniProt P49327). Nature of the experiment: Inhibition of full length human FASN transfected in HeLa cell lysates at 10 uM using acetyl Co-A/malonyl Co-A as substrate preincubated with enzyme for 2 hrs followed by substrate addition measured after 10 mins in presence of NADPH by microplate reader analysis. The experiment is classed as subcellular. The settings on record: Lysate. The method, boiled down: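 Human FASN was made by in vitro translation from a FASN plasmid. Lysate was diluted 3:7 in 100 mM potassium phosphate, pH 6.5, 1 mM EDTA. It was preincubated with compound (10 µM final) for 2 h at 37 °C. Buffer containing acetyl-CoA (55 µM) and NADPH (330 µM) was added, then the reaction was started with malonyl-CoA (500 µM stock). A340 was read at 0 and 10 min; triplicates.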
Chain of Fatty acid synthase (Homo sapiens) (P49327 whole entry, looked up): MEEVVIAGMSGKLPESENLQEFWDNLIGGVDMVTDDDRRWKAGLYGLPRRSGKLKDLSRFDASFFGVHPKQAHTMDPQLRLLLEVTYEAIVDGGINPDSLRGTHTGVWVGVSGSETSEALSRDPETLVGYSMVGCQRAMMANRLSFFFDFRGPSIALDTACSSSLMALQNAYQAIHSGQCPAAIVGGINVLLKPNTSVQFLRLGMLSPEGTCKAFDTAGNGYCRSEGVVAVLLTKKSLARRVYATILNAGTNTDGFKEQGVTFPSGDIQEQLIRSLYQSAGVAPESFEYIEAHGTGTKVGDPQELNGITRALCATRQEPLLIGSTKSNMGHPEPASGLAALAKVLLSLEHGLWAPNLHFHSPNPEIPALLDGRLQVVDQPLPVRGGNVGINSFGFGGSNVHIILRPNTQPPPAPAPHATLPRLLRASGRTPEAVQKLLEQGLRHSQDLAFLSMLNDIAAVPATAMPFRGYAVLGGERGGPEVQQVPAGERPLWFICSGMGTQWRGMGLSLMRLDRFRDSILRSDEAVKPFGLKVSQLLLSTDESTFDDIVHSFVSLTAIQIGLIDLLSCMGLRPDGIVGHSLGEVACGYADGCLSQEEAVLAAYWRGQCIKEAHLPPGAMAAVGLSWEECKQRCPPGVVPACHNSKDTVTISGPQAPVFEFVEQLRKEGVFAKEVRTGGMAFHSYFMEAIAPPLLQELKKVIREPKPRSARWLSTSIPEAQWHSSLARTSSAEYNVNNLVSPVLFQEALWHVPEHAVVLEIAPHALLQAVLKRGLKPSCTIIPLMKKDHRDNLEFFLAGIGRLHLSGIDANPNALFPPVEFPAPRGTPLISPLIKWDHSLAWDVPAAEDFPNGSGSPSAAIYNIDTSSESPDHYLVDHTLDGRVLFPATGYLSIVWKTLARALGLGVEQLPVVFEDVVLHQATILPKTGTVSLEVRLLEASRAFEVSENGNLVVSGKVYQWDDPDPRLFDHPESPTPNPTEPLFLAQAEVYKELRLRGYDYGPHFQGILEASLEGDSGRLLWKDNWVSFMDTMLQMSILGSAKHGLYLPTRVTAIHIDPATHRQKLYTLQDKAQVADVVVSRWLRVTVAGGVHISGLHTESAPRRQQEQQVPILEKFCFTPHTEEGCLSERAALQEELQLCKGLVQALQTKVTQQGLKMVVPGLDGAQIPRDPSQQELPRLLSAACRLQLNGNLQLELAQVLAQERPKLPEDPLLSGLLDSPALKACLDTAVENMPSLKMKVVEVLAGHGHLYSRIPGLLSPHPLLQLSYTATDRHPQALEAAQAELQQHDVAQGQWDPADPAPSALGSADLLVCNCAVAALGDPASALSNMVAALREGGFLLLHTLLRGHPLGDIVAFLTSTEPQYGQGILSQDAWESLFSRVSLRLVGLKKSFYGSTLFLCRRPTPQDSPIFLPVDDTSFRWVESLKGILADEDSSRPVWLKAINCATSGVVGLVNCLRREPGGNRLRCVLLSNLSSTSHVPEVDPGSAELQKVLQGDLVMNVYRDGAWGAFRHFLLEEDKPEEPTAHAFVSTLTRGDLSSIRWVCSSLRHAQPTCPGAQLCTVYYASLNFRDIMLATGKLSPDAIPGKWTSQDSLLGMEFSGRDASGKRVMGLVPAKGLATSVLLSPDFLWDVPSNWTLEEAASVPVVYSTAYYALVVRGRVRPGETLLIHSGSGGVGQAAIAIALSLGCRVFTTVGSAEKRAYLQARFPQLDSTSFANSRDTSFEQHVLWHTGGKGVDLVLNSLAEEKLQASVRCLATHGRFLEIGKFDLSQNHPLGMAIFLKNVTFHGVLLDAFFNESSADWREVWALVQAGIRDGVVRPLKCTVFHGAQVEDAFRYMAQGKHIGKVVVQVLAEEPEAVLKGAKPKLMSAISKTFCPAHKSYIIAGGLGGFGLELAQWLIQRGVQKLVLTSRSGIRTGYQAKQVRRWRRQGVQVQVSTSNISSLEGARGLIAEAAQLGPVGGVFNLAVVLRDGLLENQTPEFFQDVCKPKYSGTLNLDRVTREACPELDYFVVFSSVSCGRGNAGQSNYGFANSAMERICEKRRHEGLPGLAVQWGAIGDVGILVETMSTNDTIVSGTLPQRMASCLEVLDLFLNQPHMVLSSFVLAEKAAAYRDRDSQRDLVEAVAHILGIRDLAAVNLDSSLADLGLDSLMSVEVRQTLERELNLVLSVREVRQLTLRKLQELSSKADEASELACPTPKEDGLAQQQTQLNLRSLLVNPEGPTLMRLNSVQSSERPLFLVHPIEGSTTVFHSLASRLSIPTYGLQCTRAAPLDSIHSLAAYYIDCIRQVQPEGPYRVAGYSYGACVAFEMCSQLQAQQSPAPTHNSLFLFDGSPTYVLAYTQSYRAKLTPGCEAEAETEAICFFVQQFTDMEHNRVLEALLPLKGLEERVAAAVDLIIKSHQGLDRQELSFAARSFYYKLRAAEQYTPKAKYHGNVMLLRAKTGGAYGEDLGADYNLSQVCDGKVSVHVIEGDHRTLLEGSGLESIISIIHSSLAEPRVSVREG

Regarding `O=C(Oc1ccc(/C=C/c2ccc(OC(=O)c3cc(O)c(O)c(O)c3)cc2)cc1)c1cc(O)c(O)c(O)c1`, the inhibition result is “Active”. Then `O=C(Oc1ccc(/C=C/c2cccc(OC(=O)c3cc(O)c(O)c(O)c3)c2)cc1)c1cc(O)c(O)c(O)c1`, with “Active”.
